According to ChEMBL document CHEMBL1140384, “Synthesis and structure-activity relationships of suramin-derived P2Y11 receptor antagonists with nanomolar potency” (J Med Chem, 2005):

Legend:
P2Y purinoceptor 2 = P2Y purinoceptor 2 (Homo sapiens, UniProt P41231); assay: Percent inhibition of agonist-induced calcium mobilization at P2Y purinoceptor 2 recombinantly expressed in human HEK293 cells at 100 uM dose; assay type: functional, cell-based; conditions: in the assay text read “native in” for “recombinantly expressed in”
Procedure, shortened: (§1)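 Single 100 µM antagonist dose, preincubated 30 min at 37 °C, in a Ca2+ fluorescence assay (Oregon Green 488 BAPTA-1/AM). Agonists: 31.6 nM 2-MeSADP for native P2Y1 and 3.16 µM UTP for native P2Y2, both in HEK293 cells; 1 µM ATPγS for recombinant P2Y11 in 1321N1 cells. Response expressed as % of agonist control; mean ± SEM, n ≥ 3.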

P2Y purinoceptor 1 = P2Y purinoceptor 1 (Homo sapiens, UniProt P47900); assay: Percent inhibition of agonist-induced calcium mobilization at P2Y purinoceptor 1 recombinantly expressed in human HEK293 cells at 100 uM dose; assay type: functional, cell-based; conditions: in the assay text read “native in” for “recombinantly expressed in”; procedure, shortened: as §1
[1] = target: T1, P2Y purinoceptor 11 (Homo sapiens) (UniProt Q96G91); assay: Percent inhibition of agonist-induced calcium mobilization at P2Y purinoceptor 11 recombinantly expressed in human 1321N1 astrocytoma cells at 100 uM dose
T1 sequence (whole entry): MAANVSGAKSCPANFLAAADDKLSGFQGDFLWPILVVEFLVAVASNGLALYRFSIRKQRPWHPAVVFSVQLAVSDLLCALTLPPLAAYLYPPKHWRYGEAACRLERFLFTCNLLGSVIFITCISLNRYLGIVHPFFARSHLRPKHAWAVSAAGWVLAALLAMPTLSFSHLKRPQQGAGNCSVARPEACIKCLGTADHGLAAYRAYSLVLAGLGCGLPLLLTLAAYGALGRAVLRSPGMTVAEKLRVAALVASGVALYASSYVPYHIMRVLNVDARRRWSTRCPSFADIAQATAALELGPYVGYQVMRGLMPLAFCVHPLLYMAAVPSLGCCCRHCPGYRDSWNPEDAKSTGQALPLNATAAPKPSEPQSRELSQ

P2Y purinoceptor 11 [2] = target: T2, P2Y purinoceptor 11 (Homo sapiens, UniProt Q96G91); assay: Inhibitory concentration against P2Y purinoceptor 11 expressed in 1321N1 astrocytoma cells; n=3; assay type: cell-based
T2 sequence (Q96G91 whole entry): T1 sequence (whole entry)
Procedure, shortened: (§2)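 Human P2Y11 stably expressed in 1321N1 astrocytoma cells (G418 selection), loaded with Oregon Green 488 BAPTA-1/AM (3 µM, 60 min, 25 °C) in Krebs-HEPES. Compound preincubated 30 min at 37 °C before injection of 1 µM ATPγS. Ca2+ fluorescence read at ex 485/em 520 nm for 30 s. IC50 from concentration-inhibition curves; independent experiments each run in triplicate.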

[3] = target: T1, P2Y purinoceptor 11 (Homo sapiens); assay: Relative potency was measured against P2Y purinoceptor 11; assay type: functional
P2Y purinoceptor 11 [4] = target: T2, P2Y purinoceptor 11; assay: Inhibitory concentration against P2Y purinoceptor 11 expressed in 1321N1 astrocytoma cells; n=7; assay type: cell-based; procedure, shortened: as §2
P2Y purinoceptor 11 [5] = target: T2, P2Y purinoceptor 11; assay: Inhibitory concentration against P2Y purinoceptor 11 expressed in 1321N1 astrocytoma cells; n=4; assay type: cell-based; procedure, shortened: as §2
P2Y purinoceptor 11 [6] = target: T2, P2Y purinoceptor 11; assay: Inhibitory concentration against P2Y purinoceptor 11 expressed in 1321N1 astrocytoma cells; n=6; assay type: cell-based; procedure, shortened: as §2

Chain of P2Y purinoceptor 1 (P47900 whole entry): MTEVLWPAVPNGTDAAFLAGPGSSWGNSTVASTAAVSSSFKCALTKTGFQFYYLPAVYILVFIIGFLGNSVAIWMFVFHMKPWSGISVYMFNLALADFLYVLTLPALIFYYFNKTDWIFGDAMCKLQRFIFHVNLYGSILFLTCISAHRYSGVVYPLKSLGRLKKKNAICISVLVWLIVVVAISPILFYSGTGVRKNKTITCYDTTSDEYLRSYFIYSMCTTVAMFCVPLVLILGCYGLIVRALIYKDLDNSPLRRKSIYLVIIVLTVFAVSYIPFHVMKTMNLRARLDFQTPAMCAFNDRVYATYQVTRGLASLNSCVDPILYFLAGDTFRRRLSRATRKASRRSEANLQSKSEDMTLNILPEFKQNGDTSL
Chain of P2Y purinoceptor 2 (P41231 whole entry): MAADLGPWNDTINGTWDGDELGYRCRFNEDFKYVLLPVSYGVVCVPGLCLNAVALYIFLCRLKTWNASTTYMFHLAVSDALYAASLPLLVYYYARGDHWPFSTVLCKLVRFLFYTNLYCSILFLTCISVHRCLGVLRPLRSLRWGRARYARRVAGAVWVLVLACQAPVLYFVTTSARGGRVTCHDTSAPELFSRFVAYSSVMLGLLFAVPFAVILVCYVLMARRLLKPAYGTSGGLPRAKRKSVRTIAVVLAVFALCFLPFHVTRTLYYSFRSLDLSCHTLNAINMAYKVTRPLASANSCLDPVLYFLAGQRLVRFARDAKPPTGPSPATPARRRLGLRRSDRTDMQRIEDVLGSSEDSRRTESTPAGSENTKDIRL

Row | inhibition (P2Y purinoceptor 2) [%] | inhibition (P2Y purinoceptor 1) [%] | inhibition [1] [%] | Ki (P2Y purinoceptor 11 [2]) [nM] | Rel potency [3] | Ki (P2Y purinoceptor 11 [4]) [nM] | Ki (P2Y purinoceptor 11 [5]) [nM] | Ki (P2Y purinoceptor 11 [6]) [nM] | Structure (SMILES)
1 | 20.8 | 38.4 | 39.9 | – | – | – | – | – | CCc1ccc(C(=O)Nc2ccc(S(=O)(=O)O)c3cc(S(=O)(=O)O)cc(S(=O)(=O)O)c23)cc1NC(=O)Nc1cc(C(=O)Nc2ccc(S(=O)(=O)O)c3cc(S(=O)(=O)O)cc(S(=O)(=O)O)c23)ccc1CC
2 | 28.4 | 0 | 86.6 | 7590 | 0.6 | – | – | – | Cc1ccc(C(=O)Nc2ccc(S(=O)(=O)O)c3cc(S(=O)(=O)O)cc(S(=O)(=O)O)c23)cc1NC(=O)Nc1cc(C(=O)Nc2ccc(S(=O)(=O)O)c3cc(S(=O)(=O)O)cc(S(=O)(=O)O)c23)ccc1C
3 | 53.6 | 40 | 11.2 | – | – | – | – | – | COc1ccc(C(=O)Nc2ccc(S(=O)(=O)O)c3cc(S(=O)(=O)O)cc(S(=O)(=O)O)c23)cc1NC(=O)Nc1cc(C(=O)Nc2ccc(S(=O)(=O)O)c3cc(S(=O)(=O)O)cc(S(=O)(=O)O)c23)ccc1OC
4 | 0 | 60 | 64.7 | – | – | – | – | – | O=C(Nc1cc(C(=O)Nc2ccc(S(=O)(=O)O)c3cc(S(=O)(=O)O)cc(S(=O)(=O)O)c23)ccc1F)Nc1cc(C(=O)Nc2ccc(S(=O)(=O)O)c3cc(S(=O)(=O)O)cc(S(=O)(=O)O)c23)ccc1F
5 | 14.2 | 28.7 | 23.2 | – | – | – | – | – | CC(C)c1ccc(C(=O)Nc2ccc(S(=O)(=O)O)c3cc(S(=O)(=O)O)cc(S(=O)(=O)O)c23)cc1NC(=O)Nc1cc(C(=O)Nc2ccc(S(=O)(=O)O)c3cc(S(=O)(=O)O)cc(S(=O)(=O)O)c23)ccc1C(C)C
6 | 13 | 31.7 | 23.8 | – | – | – | – | – | COCc1ccc(C(=O)Nc2ccc(S(=O)(=O)O)c3cc(S(=O)(=O)O)cc(S(=O)(=O)O)c23)cc1NC(=O)Nc1cc(C(=O)Nc2ccc(S(=O)(=O)O)c3cc(S(=O)(=O)O)cc(S(=O)(=O)O)c23)ccc1COC
7 | 0 | 57.8 | 59 | – | – | – | – | – | O=C(Nc1cc(C(=O)Nc2ccc(S(=O)(=O)O)c3cc(S(=O)(=O)O)cc(S(=O)(=O)O)c23)ccc1Cl)Nc1cc(C(=O)Nc2ccc(S(=O)(=O)O)c3cc(S(=O)(=O)O)cc(S(=O)(=O)O)c23)ccc1Cl

More lines, now with the values behind:

Row | Structure (SMILES) | inhibition (P2Y purinoceptor 2) [%] | inhibition (P2Y purinoceptor 1) [%] | inhibition [1] [%] | Ki (P2Y purinoceptor 11 [2]) [nM] | Rel potency [3] | Ki (P2Y purinoceptor 11 [4]) [nM] | Ki (P2Y purinoceptor 11 [5]) [nM] | Ki (P2Y purinoceptor 11 [6]) [nM]
8 | CCc1ccc(C(=O)Nc2ccc(S(=O)(=O)O)c3cc(S(=O)(=O)O)cc(S(=O)(=O)O)c23)cc1NC(=O)c1cccc(NC(=O)Nc2cccc(C(=O)Nc3cc(C(=O)Nc4ccc(S(=O)(=O)O)c5cc(S(=O)(=O)O)cc(S(=O)(=O)O)c45)ccc3CC)c2)c1 | 48.8 | 48.7 | 84.9 | 1000 | 4.5 | – | – | –
9 | O=C(Nc1cccc(C(=O)Nc2ccc(S(=O)(=O)O)c3cc(S(=O)(=O)O)cc(S(=O)(=O)O)c23)c1)Nc1cccc(C(=O)Nc2ccc(S(=O)(=O)O)c3cc(S(=O)(=O)O)cc(S(=O)(=O)O)c23)c1 | 24 | 19.7 | 54.2 | – | – | – | – | –
10 | O=C(Nc1cccc(C(=O)Nc2cc(C(=O)Nc3ccc(S(=O)(=O)O)c4cc(S(=O)(=O)O)cc(S(=O)(=O)O)c34)ccc2-c2ccccc2)c1)Nc1cccc(C(=O)Nc2cc(C(=O)Nc3ccc(S(=O)(=O)O)c4cc(S(=O)(=O)O)cc(S(=O)(=O)O)c34)ccc2-c2ccccc2)c1 | 73.2 | 75.1 | 79.9 | 302 | 15 | – | – | –
11 | O=C(Nc1cc(C(=O)Nc2ccc(S(=O)(=O)O)c3cc(S(=O)(=O)O)cc(S(=O)(=O)O)c23)ccc1-c1ccccc1)Nc1cc(C(=O)Nc2ccc(S(=O)(=O)O)c3cc(S(=O)(=O)O)cc(S(=O)(=O)O)c23)ccc1-c1ccccc1 | 0 | 34.2 | 35.9 | – | – | – | – | –
12 | COc1ccc(C(=O)Nc2ccc(S(=O)(=O)O)c3cc(S(=O)(=O)O)cc(S(=O)(=O)O)c23)cc1NC(=O)c1cccc(NC(=O)Nc2cccc(C(=O)Nc3cc(C(=O)Nc4ccc(S(=O)(=O)O)c5cc(S(=O)(=O)O)cc(S(=O)(=O)O)c45)ccc3OC)c2)c1 | 44.9 | 23.2 | 92.2 | – | 59 | 75.9 | – | –
13 | CC(C)c1ccc(C(=O)Nc2ccc(S(=O)(=O)O)c3cc(S(=O)(=O)O)cc(S(=O)(=O)O)c23)cc1NC(=O)c1cccc(NC(=O)Nc2cccc(C(=O)Nc3cc(C(=O)Nc4ccc(S(=O)(=O)O)c5cc(S(=O)(=O)O)cc(S(=O)(=O)O)c45)ccc3C(C)C)c2)c1 | 31.1 | 45 | 83.1 | 447 | 10 | – | – | –
14 | O=C(Nc1cccc(C(=O)Nc2cc(C(=O)Nc3ccc(S(=O)(=O)O)c4cc(S(=O)(=O)O)cc(S(=O)(=O)O)c34)ccc2Cl)c1)Nc1cccc(C(=O)Nc2cc(C(=O)Nc3ccc(S(=O)(=O)O)c4cc(S(=O)(=O)O)cc(S(=O)(=O)O)c34)ccc2Cl)c1 | 55.2 | 40.6 | 93 | – | 42 | 107 | – | –
15 | COCc1ccc(C(=O)Nc2ccc(S(=O)(=O)O)c3cc(S(=O)(=O)O)cc(S(=O)(=O)O)c23)cc1NC(=O)c1cccc(NC(=O)Nc2cccc(C(=O)Nc3cc(C(=O)Nc4ccc(S(=O)(=O)O)c5cc(S(=O)(=O)O)cc(S(=O)(=O)O)c45)ccc3COC)c2)c1 | 44.3 | 47.5 | 71.6 | – | 1.9 | – | 2400 | –
16 | Cc1ccc(C(=O)Nc2ccc(S(=O)(=O)O)c3cc(S(=O)(=O)O)cc(S(=O)(=O)O)c23)cc1NC(=O)c1cccc(NC(=O)Nc2cccc(C(=O)Nc3cc(C(=O)Nc4ccc(S(=O)(=O)O)c5cc(S(=O)(=O)O)cc(S(=O)(=O)O)c45)ccc3C)c2)c1 [SURAMIN] | 50.5 | 54.5 | 93.7 | – | 15 | – | – | 302
